Reference: PMC3352694 (International Journal of Nanomedicine, 2012)

Assays:
Caco-2 cell monolayers [1] = assay: Uptake of Lac-NCTD and its nanoparticles into Caco-2 cell monolayers; format: in vitro ADME, human
Procedure, shortened: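 Monolayers grown 15 days from 1 × 10⁵ cells/cm² in plates, washed, preincubated 15 min at 37°C in HBSS pH 7.4, then exposed to drug or nanoparticle solution. After uptake (15 min, chosen within the linear range), cells were washed thrice with cold HBSS, scraped, homogenized and ultracentrifuged. Supernatant was assayed by reversed-phase HPLC, normalized to Bradford protein and given as mg/g protein, three determinations.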

Caco-2 cell monolayers [2] = assay: Bidirectional transepithelial transport across Caco-2 cell monolayers; format: in vitro ADME, human
Procedure, shortened: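 Caco-2 cells (passage 30–50) seeded at 1 × 10⁵ cells/cm² on 1.1 cm² polycarbonate inserts (1 μm pores), used day 21 when TEER reached 700 Ω·cm² and phenol red permeability <0.5%/h. HBSS pH 7.4 preincubation 15 min, 37°C; drug or nanoparticles dosed apically or basolaterally; receiver sampled at 5–60 min with replacement; reversed-phase HPLC. Papp = dQ/dt/(A·C0); PDR from BL→AP and AP→BL; n = 3.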

[3] = cited from earlier work

Substance: Lactosyl-norcantharidin [Lac-NCTD]
- Effect of concentration on uptake (Caco-2 cell monolayers [1]; 100 μg/mL to 400 μg/mL): Concentration dependence or saturation was observed
- Uptake amount (Caco-2 cell monolayers [1]; 250 μg/mL, 4°C): 1.35 ± 0.13 mg/g protein
- Time course of uptake (Caco-2 cell monolayers [1]; 250 μg/mL, 37°C): linear in relation to time, from 0 minutes to 30 minutes
- Uptake amount (Caco-2 cell monolayers [1]; 250 μg/mL, pH 6.0): 0.82 ± 0.23 mg/g protein
- Effect of P-gp inhibitor CyA on uptake (Caco-2 cell monolayers [1]; CyA 20 μmol/L): facilitate the uptake procedure
- Effect of MRP2 inhibitor MK-571 on uptake (Caco-2 cell monolayers [1]; MK-571 50 μmol/L): facilitate the uptake procedure
- Change of Papp apical to basolateral with CyA (Caco-2 cell monolayers [2]; 250 μg/mL, CyA 20 μmol/L): increased
- Change of Papp basolateral to apical with CyA (Caco-2 cell monolayers [2]; 250 μg/mL, CyA 20 μmol/L): decreased
- Change of Papp apical to basolateral with MK-571 (Caco-2 cell monolayers [2]; 250 μg/mL, MK-571 50 μmol/L): significantly increased
- Change of Papp basolateral to apical with MK-571 (Caco-2 cell monolayers [2]; 250 μg/mL, MK-571 50 μmol/L): lightly decreased
- Change of Papp with bypass transport enhancer SDCh (Caco-2 cell monolayers [2]; 250 μg/mL, SDCh 100 mmol/L, versus control): significantly increased
- Change of Papp with endocytosis inhibitor oxophenylarsine (Caco-2 cell monolayers [2]; 250 μg/mL, oxophenylarsine 25 mmol/L, versus control): no statistical difference
- Increase of Papp apical to basolateral with CyA (Caco-2 cell monolayers [2]; CyA 20 μmol/L added to the apical side): 1.41 times
- Increase of Papp apical to basolateral with MK-571 (Caco-2 cell monolayers [2]; MK-571 50 μmol/L added to the apical side): 2.29 times
- Therapy efficiency compared with NCTD [3]: significantly higher therapy efficiency
- Toxicity compared with NCTD [3]: lower toxicity
